Assay results published in ChEMBL document CHEMBL2062435, “Synthesis and in vitro antibacterial activity of gemifloxacin derivatives containing a substituted benzyloxime moiety” (2012).

The molecules below were run on Klebsiella pneumoniae (assay: Antimicrobial activity against Klebsiella pneumoniae 10-2 after 18-24 hrs by two-fold serial dilution method).
Format: functional
How it was run: (§1)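 Agar-medium twofold serial dilution against Gram-positive and Gram-negative strains; MIC taken as the lowest compound concentration giving complete inhibition of bacterial growth after incubation at 35 °C for 18-24 h.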
With CS(=O)(=O)O.NCC1CN(c2nc3c(cc2F)c(=O)c(C(=O)O)cn3C2CC2)C/C1=N\OCc1cc2c(cc1Cl)OCO2 (racemic) the MIC was > 128 µg/mL.

Each molecule was assayed on Enterococcus faecalis (assay: Antimicrobial activity against Enterococcus faecalis 10-6 after 18-24 hrs by two-fold serial dilution method).
Format: functional
How it was run: as §1
For CS(=O)(=O)O.NCC1CN(c2nc3c(cc2F)c(=O)c(C(=O)O)cn3C2CC2)C/C1=N\OCc1cc2c(cc1Cl)OCO2 (racemic), the MIC was 8 µg/mL.

What follows are molecules tested on Pseudomonas aeruginosa (assay: Antimicrobial activity against extended spectrum beta-lactamases-producing Pseudomonas aeruginosa 10-20 after 18-24 hrs by two-fold serial dilution method).
Format: functional
How it was run: as §1
Molecule CS(=O)(=O)O.NCC1CN(c2nc3c(cc2F)c(=O)c(C(=O)O)cn3C2CC2)C/C1=N\OCc1cc2c(cc1Cl)OCO2 (racemic) has an MIC of 4 µg/mL.

Each molecule was assayed on Pseudomonas aeruginosa (assay: Antimicrobial activity against extended spectrum beta-lactamases-producing Pseudomonas aeruginosa 10-9 after 18-24 hrs by two-fold serial dilution method).
Format: functional
How it was run: as §1
CS(=O)(=O)O.NCC1CN(c2nc3c(cc2F)c(=O)c(C(=O)O)cn3C2CC2)C/C1=N\OCc1cc2c(cc1Cl)OCO2 (racemic) gave an MIC of 8 µg/mL.

Each molecule was assayed on Enterococcus faecium (assay: Antimicrobial activity against Enterococcus faecium 10-9 after 18-24 hrs by two-fold serial dilution method).
Format: functional
How it was run: as §1
With CS(=O)(=O)O.NCC1CN(c2nc3c(cc2F)c(=O)c(C(=O)O)cn3C2CC2)C/C1=N\OCc1cc2c(cc1Cl)OCO2 (racemic) the MIC was 8 µg/mL.

These molecules were tested on Enterococcus faecalis (assay: Antimicrobial activity against Enterococcus faecalis 10-5 after 18-24 hrs by two-fold serial dilution method).
Format: functional
How it was run: as §1
CS(=O)(=O)O.NCC1CN(c2nc3c(cc2F)c(=O)c(C(=O)O)cn3C2CC2)C/C1=N\OCc1cc2c(cc1Cl)OCO2 (racemic) was tested, and the MIC was 1 µg/mL.

These molecules were tested on Klebsiella pneumoniae (assay: Antimicrobial activity against Klebsiella pneumoniae 10-4 after 18-24 hrs by two-fold serial dilution method).
Format: functional
How it was run: as §1
CS(=O)(=O)O.NCC1CN(c2nc3c(cc2F)c(=O)c(C(=O)O)cn3C2CC2)C/C1=N\OCc1cc2c(cc1Cl)OCO2 (racemic) gave an MIC of 128 µg/mL.

The molecules below were run on Klebsiella pneumoniae (assay: Antimicrobial activity against extended spectrum beta-lactamases-producing Klebsiella pneumoniae 10-2 after 18-24 hrs by two-fold serial dilution method).
Format: functional
How it was run: as §1
CS(=O)(=O)O.NCC1CN(c2nc3c(cc2F)c(=O)c(C(=O)O)cn3C2CC2)C/C1=N\OCc1cc2c(cc1Cl)OCO2 (racemic) was tested, and the MIC was > 128 µg/mL.

These molecules were tested on Streptococcus pneumoniae (assay: Antimicrobial activity against extended spectrum beta-lactamases-producing Streptococcus pneumoniae 10-1 after 18-24 hrs by two-fold serial dilution method).
Format: functional
How it was run: as §1
Molecule CS(=O)(=O)O.NCC1CN(c2nc3c(cc2F)c(=O)c(C(=O)O)cn3C2CC2)C/C1=N\OCc1cc2c(cc1Cl)OCO2 (racemic) has an MIC of 0.5 µg/mL.

The molecules below were run on Escherichia coli (assay: Antimicrobial activity against extended spectrum beta-lactamases-producing Escherichia coli 10-2 after 18-24 hrs by two-fold serial dilution method).
Format: functional
How it was run: as §1
For CS(=O)(=O)O.NCC1CN(c2nc3c(cc2F)c(=O)c(C(=O)O)cn3C2CC2)C/C1=N\OCc1cc2c(cc1Cl)OCO2 (racemic), the MIC was 128 µg/mL.

What follows are molecules tested on Staphylococcus epidermidis (assay: Antimicrobial activity against extended spectrum beta-lactamases-producing methicillin-sensitive Staphylococcus epidermidis 10-15 after 18-24 hrs by two-fold serial dilution method).
Format: functional
How it was run: as §1
Molecule CS(=O)(=O)O.NCC1CN(c2nc3c(cc2F)c(=O)c(C(=O)O)cn3C2CC2)C/C1=N\OCc1cc2c(cc1Cl)OCO2 (racemic) has an MIC of 2 µg/mL.

What follows are molecules tested on Staphylococcus aureus (assay: Antimicrobial activity against extended spectrum beta-lactamases-producing methicillin-resistant Staphylococcus aureus 10-15 after 18-24 hrs by two-fold serial dilution method).
Format: functional
How it was run: (§2)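 Agar twofold serial dilution MIC against clinical isolates. MIC was taken as the lowest concentration giving complete inhibition of bacterial growth after incubation at 35 °C for 18-24 h.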
CS(=O)(=O)O.NCC1CN(c2nc3c(cc2F)c(=O)c(C(=O)O)cn3C2CC2)C/C1=N\OCc1cc2c(cc1Cl)OCO2 (racemic) gave an MIC of 1 µg/mL.

The molecules below were run on Klebsiella pneumoniae (assay: Antimicrobial activity against extended spectrum beta-lactamases-producing Klebsiella pneumoniae 10-3 after 18-24 hrs by two-fold serial dilution method).
Format: functional
How it was run: as §1
With CS(=O)(=O)O.NCC1CN(c2nc3c(cc2F)c(=O)c(C(=O)O)cn3C2CC2)C/C1=N\OCc1cc2c(cc1Cl)OCO2 (racemic) the MIC was > 128 µg/mL.

Each molecule was assayed on Escherichia coli (assay: Antimicrobial activity against Escherichia coli 10-3 after 18-24 hrs by two-fold serial dilution method).
Format: functional
How it was run: as §1
In the case of CS(=O)(=O)O.NCC1CN(c2nc3c(cc2F)c(=O)c(C(=O)O)cn3C2CC2)C/C1=N\OCc1cc2c(cc1Cl)OCO2 (racemic), the MIC is reported as 16 µg/mL.

The molecules below were run on Pseudomonas aeruginosa (assay: Antimicrobial activity against extended spectrum beta-lactamases-producing Pseudomonas aeruginosa 10-18 after 18-24 hrs by two-fold serial dilution method).
Format: functional
How it was run: as §1
CS(=O)(=O)O.NCC1CN(c2nc3c(cc2F)c(=O)c(C(=O)O)cn3C2CC2)C/C1=N\OCc1cc2c(cc1Cl)OCO2 (racemic) was tested, and the MIC was 16 µg/mL.

These molecules were tested on Escherichia coli (assay: Antimicrobial activity against Escherichia coli 10-2 after 18-24 hrs by two-fold serial dilution method).
Format: functional
How it was run: as §1
Work on CS(=O)(=O)O.NCC1CN(c2nc3c(cc2F)c(=O)c(C(=O)O)cn3C2CC2)C/C1=N\OCc1cc2c(cc1Cl)OCO2 (racemic) yielded an MIC of 16 µg/mL.

The molecules below were run on Staphylococcus aureus (assay: Antimicrobial activity against extended spectrum beta-lactamases-producing methicillin-resistant Staphylococcus aureus 10-11 after 18-24 hrs by two-fold serial dilution method).
Format: functional
How it was run: as §2
CS(=O)(=O)O.NCC1CN(c2nc3c(cc2F)c(=O)c(C(=O)O)cn3C2CC2)C/C1=N\OCc1cc2c(cc1Cl)OCO2 (racemic) showed an MIC of 2 µg/mL.

These molecules were tested on Staphylococcus epidermidis (assay: Antimicrobial activity against extended spectrum beta-lactamases-producing methicillin-sensitive Staphylococcus epidermidis 10-13 after 18-24 hrs by two-fold serial dilution method).
Format: functional
How it was run: as §1
For CS(=O)(=O)O.NCC1CN(c2nc3c(cc2F)c(=O)c(C(=O)O)cn3C2CC2)C/C1=N\OCc1cc2c(cc1Cl)OCO2 (racemic), the MIC was 8 µg/mL.
